# “And” between values parts separate entries of the source, which are not always exact repeats. Identical values can stand only once.
# Key:
# Type in all cases: toxicity, cell-based
# Fibroblast [1] = assay: Incucyte cell viability with human fibroblast; conditions: 10 µM, compound concentration 10 uM; note: filed as whole numbers so only -1 and 0 and 1 occur
# Fibroblast [2] = assay: Multiplex assay against human fibroblast; conditions: 10 µM, compound concentration 10 uM
# Summary of the method: (§1)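 Hoechst33342, BioTracker Green Microtubule Cytoskeleton Dye, MitoTracker Red and Annexin V Alexa Fluor 680 were added to live cells at seeding, and imaging on a CQ1 microscope at 37°C and 5% CO2 followed compound addition. Gating by CellPathfinder machine learning separated cells into Hoechst high-intensity objects or normal cells, then normal cells into healthy, pyknosed or fragmented nuclei, then pyknosed cells into mitotic or apoptotic. Per cents of healthy-nucleus cells are reported for the tubulin, mitochondrial-mass and membrane-permeability phenotypes.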
# U2OS [3] = assay: Incucyte cell viability with U2OS; conditions: human, 10 µM, compound concentration 10 uM; note: filed as whole numbers so only -1 and 0 and 1 occur
# HEK-293T [4] = assay: Incucyte cell viability with HEK293T; conditions: human, 10 µM, compound concentration 10 uM; note: filed as whole numbers so only -1 and 0 and 1 occur
# HEK-293T [5] = assay: Multiplex assay against HEK293T; conditions: human, 10 µM, compound concentration 10 uM; summary of the method: as §1
# U2OS [6] = assay: Multiplex assay against U2OS; conditions: human, 10 µM, compound concentration 10 uM; summary of the method: as §1
# [7] = 6 h, replicate number 1, timepoint 6 hours
# [8] = 12 h, replicate number 1, timepoint 12 hours
# [9] = 18 h, replicate number 1, timepoint 18 hours
# [10] = 24 h, replicate number 1, timepoint 24 hours
smiles,measurement,setting,value
COc1cc(C)c(Sc2cnc(NC(=O)c3ccc(CNC(C)C(C)(C)C)cc3)s2)cc1C(=O)N1CCN(C(C)=O)CC1 (stereo not drawn),Growth Rate,Fibroblast [1]; [7],0
same,Growth Rate,Fibroblast [1]; [8],0
same,Growth Rate,Fibroblast [1]; [9],0
same,Growth Rate,Fibroblast [1]; [10],0
same,Population Apoptotic (%),"Fibroblast [2]; 12 h, replicate 1",67% and 75%
same,Population Fragmented Nuclei (%),"Fibroblast [2]; 12 h, replicate 1",22% and 35%
same,Population Healthy Nuclei (%),"Fibroblast [2]; 12 h, replicate 1",60% and 50%
same,Population Hoechst High Intensity Objects (%),"Fibroblast [2]; 12 h, replicate 1",12%
same,Population Membrane Permeable-Phenotype (%),"Fibroblast [2]; 12 h, replicate 1",6%
same,Population Mitotic Cells (%),"Fibroblast [2]; 12 h, replicate 1",32% and 25%
same,Population Normal (%),"Fibroblast [2]; 12 h, replicate 1",87%
same,Population Pyknosed Nuclei (%),"Fibroblast [2]; 12 h, replicate 1",14%
same,Population Tubulin-Different-Phenotype (%),"Fibroblast [2]; 12 h, replicate 1",4% and 12%
same,Total Cell Count,"Fibroblast [2]; 12 h, replicate 1",276 and 186
same,Population Apoptotic (%),"Fibroblast [2]; 12 h, replicate 2",50% and 40%
same,Population Fragmented Nuclei (%),"Fibroblast [2]; 12 h, replicate 2",46% and 56%
same,Population Healthy Nuclei (%),"Fibroblast [2]; 12 h, replicate 2",38% and 33%
same,Population Hoechst High Intensity Objects (%),"Fibroblast [2]; 12 h, replicate 2",29% and 43%
same,Population Membrane Permeable-Phenotype (%),"Fibroblast [2]; 12 h, replicate 2",10% and 11%
same,Population Mitochondria Different-Phenotype (%),"Fibroblast [2]; 12 h, replicate 2",10% and 27%
same,Population Mitotic Cells (%),"Fibroblast [2]; 12 h, replicate 2",50% and 60%
same,Population Normal (%),"Fibroblast [2]; 12 h, replicate 2",70% and 56%
same,Population Pyknosed Nuclei (%),"Fibroblast [2]; 12 h, replicate 2",16% and 9%
same,Total Cell Count,"Fibroblast [2]; 12 h, replicate 2",71 and 94
same,Population Apoptotic (%),"Fibroblast [2]; 24 h, replicate 1",57% and 91%
same,Population Fragmented Nuclei (%),"Fibroblast [2]; 24 h, replicate 1",18% and 31%
same,Population Healthy Nuclei (%),"Fibroblast [2]; 24 h, replicate 1",69% and 53%
same,Population Hoechst High Intensity Objects (%),"Fibroblast [2]; 24 h, replicate 1",17% and 13%
same,Population Membrane Permeable-Phenotype (%),"Fibroblast [2]; 24 h, replicate 1",9% and 6%
same,Population Normal (%),"Fibroblast [2]; 24 h, replicate 1",82% and 86%
same,Population Pyknosed Nuclei (%),"Fibroblast [2]; 24 h, replicate 1",14%
same,Total Cell Count,"Fibroblast [2]; 24 h, replicate 1",264 and 192
same,Population Apoptotic (%),"Fibroblast [2]; 24 h, replicate 2",33% and 66%
same,Population Fragmented Nuclei (%),"Fibroblast [2]; 24 h, replicate 2",46% and 54%
same,Population Healthy Nuclei (%),"Fibroblast [2]; 24 h, replicate 2",42% and 33%
same,Population Hoechst High Intensity Objects (%),"Fibroblast [2]; 24 h, replicate 2",23% and 42%
same,Population Membrane Permeable-Phenotype (%),"Fibroblast [2]; 24 h, replicate 2",8% and 22%
same,Population Mitotic Cells (%),"Fibroblast [2]; 24 h, replicate 2",66% and 33%
same,Population Normal (%),"Fibroblast [2]; 24 h, replicate 2",76% and 57%
same,Population Pyknosed Nuclei (%),"Fibroblast [2]; 24 h, replicate 2",11%
same,Total Cell Count,"Fibroblast [2]; 24 h, replicate 2",71 and 92
same,Growth Rate,"U2OS [3]; 0 h, replicate number 1, timepoint 0 hours",0
same,Growth Rate,U2OS [3]; [7],0
same,Growth Rate,U2OS [3]; [8],0
same,Growth Rate,U2OS [3]; [9],0
same,Growth Rate,U2OS [3]; [10],0
same,Growth Rate,HEK-293T [4]; [7],0
same,Growth Rate,HEK-293T [4]; [8],0
same,Growth Rate,HEK-293T [4]; [9],0
same,Growth Rate,HEK-293T [4]; [10],0
same,Population Apoptotic (%),"HEK-293T [5]; 12 h, replicate 1",22% and 18%
same,Population Fragmented Nuclei (%),"HEK-293T [5]; 12 h, replicate 1",20% and 17%
same,Population Healthy Nuclei (%),"HEK-293T [5]; 12 h, replicate 1",47% and 68%
same,Population Hoechst High Intensity Objects (%),"HEK-293T [5]; 12 h, replicate 1",19% and 8%
same,Population Membrane Permeable-Phenotype (%),"HEK-293T [5]; 12 h, replicate 1",6% and 3%
same,Population Mitotic Cells (%),"HEK-293T [5]; 12 h, replicate 1",77% and 81%
same,Population Normal (%),"HEK-293T [5]; 12 h, replicate 1",80% and 91%
same,Population Pyknosed Nuclei (%),"HEK-293T [5]; 12 h, replicate 1",31% and 13%
same,Total Cell Count,"HEK-293T [5]; 12 h, replicate 1",653 and 686
same,Population Fragmented Nuclei (%),"HEK-293T [5]; 12 h, replicate 2",4% and 5%
same,Population Healthy Nuclei (%),"HEK-293T [5]; 12 h, replicate 2",86% and 89%
same,Population Hoechst High Intensity Objects (%),"HEK-293T [5]; 12 h, replicate 2",3% and 2%
same,Population Membrane Permeable-Phenotype (%),"HEK-293T [5]; 12 h, replicate 2",1%
same,Population Mitochondria Different-Phenotype (%),"HEK-293T [5]; 12 h, replicate 2",22% and 9%
same,Population Mitotic Cells (%),"HEK-293T [5]; 12 h, replicate 2",85% and 95%
same,Population Normal (%),"HEK-293T [5]; 12 h, replicate 2",96% and 97%
same,Population Pyknosed Nuclei (%),"HEK-293T [5]; 12 h, replicate 2",9% and 4%
same,Total Cell Count,"HEK-293T [5]; 12 h, replicate 2",1194 and 1652
same,Population Apoptotic (%),"HEK-293T [5]; 24 h, replicate 1",28% and 21%
same,Population Fragmented Nuclei (%),"HEK-293T [5]; 24 h, replicate 1",19% and 13%
same,Population Healthy Nuclei (%),"HEK-293T [5]; 24 h, replicate 1",65% and 78%
same,Population Hoechst High Intensity Objects (%),"HEK-293T [5]; 24 h, replicate 1",14% and 6%
same,Population Membrane Permeable-Phenotype (%),"HEK-293T [5]; 24 h, replicate 1",10% and 6%
same,Population Mitotic Cells (%),"HEK-293T [5]; 24 h, replicate 1",71% and 78%
same,Population Normal (%),"HEK-293T [5]; 24 h, replicate 1",85% and 93%
same,Population Pyknosed Nuclei (%),"HEK-293T [5]; 24 h, replicate 1",14% and 7%
same,Total Cell Count,"HEK-293T [5]; 24 h, replicate 1",664 and 754
same,Population Apoptotic (%),"HEK-293T [5]; 24 h, replicate 2",7% and 4%
same,Population Fragmented Nuclei (%),"HEK-293T [5]; 24 h, replicate 2",15% and 22%
same,Population Healthy Nuclei (%),"HEK-293T [5]; 24 h, replicate 2",81% and 74%
same,Population Hoechst High Intensity Objects (%),"HEK-293T [5]; 24 h, replicate 2",3%
same,Population Membrane Permeable-Phenotype (%),"HEK-293T [5]; 24 h, replicate 2",8% and 5%
same,Population Mitochondria Different-Phenotype (%),"HEK-293T [5]; 24 h, replicate 2",5% and 2%
same,Population Mitotic Cells (%),"HEK-293T [5]; 24 h, replicate 2",92% and 95%
same,Population Normal (%),"HEK-293T [5]; 24 h, replicate 2",96%
same,Population Pyknosed Nuclei (%),"HEK-293T [5]; 24 h, replicate 2",3% and 2%
same,Total Cell Count,"HEK-293T [5]; 24 h, replicate 2",2038 and 2847
same,Population Apoptotic (%),"U2OS [6]; 12 h, replicate 1",33% and 44%
same,Population Fragmented Nuclei (%),"U2OS [6]; 12 h, replicate 1",6% and 2%
same,Population Healthy Nuclei (%),"U2OS [6]; 12 h, replicate 1",84%
same,Population Hoechst High Intensity Objects (%),"U2OS [6]; 12 h, replicate 1",3% and 4%
same,Population Mitochondria Different-Phenotype (%),"U2OS [6]; 12 h, replicate 1",12% and 33%
same,Population Mitotic Cells (%),"U2OS [6]; 12 h, replicate 1",66% and 55%
same,Population Normal (%),"U2OS [6]; 12 h, replicate 1",96% and 95%
same,Population Pyknosed Nuclei (%),"U2OS [6]; 12 h, replicate 1",8% and 6%
same,Population Tubulin-Different-Phenotype (%),"U2OS [6]; 12 h, replicate 1",32%
same,Total Cell Count,"U2OS [6]; 12 h, replicate 1",180 and 143
same,Population Apoptotic (%),"U2OS [6]; 12 h, replicate 2",0%
same,Population Fragmented Nuclei (%),"U2OS [6]; 12 h, replicate 2",5%
same,Population Healthy Nuclei (%),"U2OS [6]; 12 h, replicate 2",90% and 89%
same,Population Hoechst High Intensity Objects (%),"U2OS [6]; 12 h, replicate 2",12% and 8%
same,Population Mitochondria Different-Phenotype (%),"U2OS [6]; 12 h, replicate 2",16% and 15%
same,Population Mitotic Cells (%),"U2OS [6]; 12 h, replicate 2",100%
same,Population Normal (%),"U2OS [6]; 12 h, replicate 2",87% and 91%
same,Population Pyknosed Nuclei (%),"U2OS [6]; 12 h, replicate 2",3% and 4%
same,Population Tubulin-Different-Phenotype (%),"U2OS [6]; 12 h, replicate 2",24% and 19%
same,Total Cell Count,"U2OS [6]; 12 h, replicate 2",98 and 130
same,Population Apoptotic (%),"U2OS [6]; 24 h, replicate 1",78% and 28%
same,Population Fragmented Nuclei (%),"U2OS [6]; 24 h, replicate 1",2% and 4%
same,Population Healthy Nuclei (%),"U2OS [6]; 24 h, replicate 1",90% and 92%
same,Population Hoechst High Intensity Objects (%),"U2OS [6]; 24 h, replicate 1",1%
same,Population Membrane Permeable-Phenotype (%),"U2OS [6]; 24 h, replicate 1",7%
same,Population Mitochondria Different-Phenotype (%),"U2OS [6]; 24 h, replicate 1",14% and 24%
same,Population Normal (%),"U2OS [6]; 24 h, replicate 1",98%
same,Population Pyknosed Nuclei (%),"U2OS [6]; 24 h, replicate 1",6% and 3%
same,Population Tubulin-Different-Phenotype (%),"U2OS [6]; 24 h, replicate 1",18% and 34%
same,Total Cell Count,"U2OS [6]; 24 h, replicate 1",222 and 212
same,Population Apoptotic (%),"U2OS [6]; 24 h, replicate 2",18% and 40%
same,Population Fragmented Nuclei (%),"U2OS [6]; 24 h, replicate 2",3% and 7%
same,Population Healthy Nuclei (%),"U2OS [6]; 24 h, replicate 2",80% and 89%
same,Population Hoechst High Intensity Objects (%),"U2OS [6]; 24 h, replicate 2",10% and 7%
same,Population Membrane Permeable-Phenotype (%),"U2OS [6]; 24 h, replicate 2",15% and 5%
same,Population Mitochondria Different-Phenotype (%),"U2OS [6]; 24 h, replicate 2",25% and 33%
same,Population Mitotic Cells (%),"U2OS [6]; 24 h, replicate 2",81% and 60%
same,Population Normal (%),"U2OS [6]; 24 h, replicate 2",89% and 92%
same,Population Pyknosed Nuclei (%),"U2OS [6]; 24 h, replicate 2",16%
same,Population Tubulin-Different-Phenotype (%),"U2OS [6]; 24 h, replicate 2",15% and 28%
same,Total Cell Count,"U2OS [6]; 24 h, replicate 2",108 and 162

# From ChEMBL document CHEMBL4689842, “EUbOPEN Chemogenomics Library wave 1” (2021)
